We go through ten molecules from ChEMBL document CHEMBL3734668, “Evaluation of small molecule SecA inhibitors against methicillin-resistant Staphylococcus aureus” (Bioorg Med Chem, 2015).

The structures appear in SMILES notation. pIC50: −log10 of the molar value. Values after ≈ are worked out from the molar mass of the structure shown. Active and inactive are the calls of the source. The rule behind the calls is not given here.

For assay [1], the system named is Staphylococcus aureus. The experiment in a line: Bacteriostatic activity against Staphylococcus aureus Mu50 after 24 hrs. The assay is classed as functional. The following applies: Mu50, 24 h. The method in brief: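 Broth microdilution per CLSI guidelines in LB. Inhibitor added to dilute early-log culture (OD600 ≈ 0.05), 37 °C, 250 rpm, 24 hrs. Run in triplicate in three separate experiments. MIC read as the lowest concentration with no growth.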

For assay [2], the system named is Staphylococcus aureus. In words: Bacteriostatic activity against Staphylococcus aureus ATCC 6538 after 24 hrs. The assay is classed as functional. The note with it: ATCC 6538, 24 h.
In assay [3] the target is T1, Protein translocase subunit SecA 2 (Staphylococcus aureus (strain NCTC 8325), UniProt Q2FUW6).
T1 sequence (Q2FUW6 whole entry): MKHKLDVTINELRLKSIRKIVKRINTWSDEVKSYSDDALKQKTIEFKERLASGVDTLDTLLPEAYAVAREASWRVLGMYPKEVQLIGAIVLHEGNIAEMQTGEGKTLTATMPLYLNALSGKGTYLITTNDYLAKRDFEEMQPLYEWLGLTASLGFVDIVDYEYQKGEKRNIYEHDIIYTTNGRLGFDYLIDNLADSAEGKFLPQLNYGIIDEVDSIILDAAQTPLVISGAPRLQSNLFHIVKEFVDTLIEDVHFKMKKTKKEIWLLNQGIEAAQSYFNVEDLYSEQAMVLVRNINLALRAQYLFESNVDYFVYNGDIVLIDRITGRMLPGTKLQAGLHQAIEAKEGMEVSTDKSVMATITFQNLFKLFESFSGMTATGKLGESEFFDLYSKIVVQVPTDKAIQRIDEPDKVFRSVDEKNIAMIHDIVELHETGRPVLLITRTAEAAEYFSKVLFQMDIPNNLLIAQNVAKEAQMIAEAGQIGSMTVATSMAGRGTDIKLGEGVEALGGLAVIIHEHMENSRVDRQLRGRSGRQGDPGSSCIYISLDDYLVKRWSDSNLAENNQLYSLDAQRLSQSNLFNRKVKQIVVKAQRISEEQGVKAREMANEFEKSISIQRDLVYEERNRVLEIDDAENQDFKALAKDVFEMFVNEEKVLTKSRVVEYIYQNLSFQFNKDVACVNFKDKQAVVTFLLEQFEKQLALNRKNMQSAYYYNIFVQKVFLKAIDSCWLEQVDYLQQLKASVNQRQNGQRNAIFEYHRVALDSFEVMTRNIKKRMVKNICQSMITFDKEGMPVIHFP
The experiment in a line: Inhibition of Staphylococcus aureus ATCC 35556 SecA2 expressed in Escherichia coli BL21-gammaDE3 assessed as reduction in intrinsic ATPase activity incubated for 3 hrs measured by malachite green colorimetric method.

In assay [4] the test system is Staphylococcus aureus. In words: Bacteriostatic activity against Staphylococcus aureus Mu3 after 24 hrs. The assay is classed as functional. The note with it: Mu3, 24 h. The method in brief: (§1)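 Broth microdilution MIC per CLSI guidance in LB, 37 °C, shaking 250 rpm, 24 hr; run in triplicate in three separate experiments. MIC taken as lowest inhibitor concentration with no growth. Compounds from DMSO stocks; untreated controls carry equal DMSO.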

Assay [5] deals with Staphylococcus aureus. In words: Bacteriostatic activity against Staphylococcus aureus Newman after 24 hrs. The assay is classed as functional. The method, boiled down: as §1
The test system of assay [6] is Staphylococcus aureus. The experiment in a line: Bacteriostatic activity against Staphylococcus aureus N315 after 24 hrs. The following applies: N315, 24 h. The class given is functional. The method in brief:
as §1

Assay [7] deals with T2, Protein translocase subunit SecA 1 (Staphylococcus aureus (strain NCTC 8325), UniProt O06446).
T2 sequence (O06446 whole entry): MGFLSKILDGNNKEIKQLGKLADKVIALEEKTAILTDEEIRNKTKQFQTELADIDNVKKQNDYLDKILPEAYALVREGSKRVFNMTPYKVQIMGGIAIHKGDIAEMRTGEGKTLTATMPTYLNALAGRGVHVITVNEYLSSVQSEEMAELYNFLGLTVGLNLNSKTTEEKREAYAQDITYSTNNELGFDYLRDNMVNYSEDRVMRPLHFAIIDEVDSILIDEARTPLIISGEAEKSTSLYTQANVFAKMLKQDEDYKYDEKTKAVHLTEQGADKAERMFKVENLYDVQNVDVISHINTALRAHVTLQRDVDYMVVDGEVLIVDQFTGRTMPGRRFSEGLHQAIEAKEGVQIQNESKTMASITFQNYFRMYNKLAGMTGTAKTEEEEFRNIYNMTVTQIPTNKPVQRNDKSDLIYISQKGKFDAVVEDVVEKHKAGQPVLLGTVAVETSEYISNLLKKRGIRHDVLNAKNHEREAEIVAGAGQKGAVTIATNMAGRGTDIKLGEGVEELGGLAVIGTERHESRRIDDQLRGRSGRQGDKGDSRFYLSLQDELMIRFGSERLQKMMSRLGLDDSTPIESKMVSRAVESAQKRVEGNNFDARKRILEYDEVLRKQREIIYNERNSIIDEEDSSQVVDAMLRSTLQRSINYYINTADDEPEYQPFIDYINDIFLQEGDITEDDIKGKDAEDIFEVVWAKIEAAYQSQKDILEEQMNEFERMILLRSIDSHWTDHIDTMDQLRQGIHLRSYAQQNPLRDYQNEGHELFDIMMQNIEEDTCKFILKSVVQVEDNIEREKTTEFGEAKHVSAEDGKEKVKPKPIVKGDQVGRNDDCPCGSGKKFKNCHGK
In words: Inhibition of Staphylococcus aureus ATCC 35556 SecA1 expressed in Escherichia coli BL21-gammaDE3 assessed as reduction in intrinsic ATPase activity incubated for 3 hrs measured by malachite green colorimetric method.

Assay [8] concerns the target T2, Protein translocase subunit SecA 1. In words: Inhibition of Staphylococcus aureus ATCC 35556 SecA1 liposomal ion channel activity in Xenopus laevis oocytes incubated for 3 hrs measured by recording ion current for 1 min. The class given is cell-based. The method, boiled down:
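Xenopus laevis oocytes injected at animal pole with 50 nl containing 120 ng liposomes, 120 ng SaSecA1, 14 ng proOmpA, 2 mM ATP, 1 mM Mg(OAc)2 plus varying inhibitor. Incubated 3 hr at 23 °C, then ion current recorded continuously 1 min.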

Assay [9] can be described thus: Inhibition of Escherichia coli SecA N68 mutant ATPase activity.
Assay [10] concerns the target T3, Protein translocase subunit SecA 1 (Staphylococcus aureus (strain NCTC 8325)) (UniProt O06446).
T3 sequence (whole entry): T2 sequence (O06446 whole entry)
In words: Binding affinity to SecA1 in Staphylococcus aureus ATCC 6538 whole cell lysate incubated for 1 hr by Streptavidin-based pull down assay. The method in brief: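 Lysate precleared on streptavidin magnetic beads (4 °C, 1 hr), then rolled ±400 μM biotinylated probe at 4 °C, 1 hr. Beads washed three times, boiled in SDS buffer; SaSecA1 detected by Western blot using cross-reacting EcSecA antibody.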

In assay [11] the test system is Staphylococcus aureus. In words: Bacteriostatic activity against wild type Staphylococcus aureus 8325-4. The class given is functional. The method, boiled down: as §1
In assay [12] the test system is Staphylococcus aureus. The experiment in a line: Bacteriostatic activity against Staphylococcus aureus K2361 overexpressing NorA. The class given is functional. The method in brief: as §1
In assay [13] the test system is Staphylococcus aureus. The experiment in a line: Bacteriostatic activity against Staphylococcus aureus K2068 overexpressing MepA. The class given is functional. The method, boiled down: as §1
Assay [14] deals with Staphylococcus aureus. In words: Bacteriostatic activity against NorA deficient Staphylococcus aureus K1758. The class given is functional. The method in brief: as §1
The test system of assay [15] is Staphylococcus aureus. The experiment in a line: Bacteriostatic activity against MepA deficient Staphylococcus aureus K2908. The class given is functional. The method, boiled down:
as §1

`CO[C@H]1/C=C/O[C@@]2(C)Oc3c(C)c(O)c4c(O)c(c(/C=N/N5CCN(C)CC5)c(O)c4c3C2=O)NC(=O)/C(C)=C\C=C\[C@H](C)[C@H](O)[C@@H](C)[C@@H](O)[C@@H](C)[C@H](OC(C)=O)[C@@H]1C` [RIFAMPIN] displayed an MIC in the assay with Staphylococcus aureus [1] above 1000 µg/mL.

For `Oc1ccc2c(c1)Oc1cc(O)ccc1C2C1CCCC1`, the MIC in the assay on Staphylococcus aureus [2] is 11 µg/mL (≈ 39 µM); in the assay on Staphylococcus aureus [4], 14 µg/mL (≈ 49.6 µM); against Staphylococcus aureus [5] it was 7 µg/mL (≈ 24.8 µM); with Staphylococcus aureus [1] it was 14 µg/mL (≈ 49.6 µM); against Staphylococcus aureus [6] it was 14 µg/mL (≈ 49.6 µM). Also, the pIC50 is 4.52 in assay [3], 4.46 in [7] and 5.70 in assay [8].

Consider `O=C(CCCC[C@@H]1SC[C@@H]2NC(=O)N[C@@H]21)NCCCCCCC1c2ccc(O)cc2Oc2cc(O)ccc21`, for which the pIC50 in [9] was 4.05. For the same molecule, the result in [10] was Active.

`CC[C@H]1OC(=O)[C@H](C)[C@@H](O[C@H]2C[C@@](C)(OC)[C@@H](O)[C@H](C)O2)[C@H](C)[C@@H](O[C@@H]2O[C@H](C)C[C@H](N(C)C)[C@H]2O)[C@](C)(O)C[C@@H](C)C(=O)[C@H](C)[C@@H](O)[C@]1(C)O` [ERYTHROMYCIN] had an MIC in the assay on Staphylococcus aureus [1] above 1250 µg/mL.

Take `CN[C@@H](CC(C)C)C(=O)N[C@H]1C(=O)N[C@@H](CC(N)=O)C(=O)N[C@H]2C(=O)N[C@H]3C(=O)N[C@H](C(=O)N[C@@H](C(=O)O)c4cc(O)cc(O)c4-c4cc3ccc4O)[C@H](O)c3ccc(c(Cl)c3)Oc3cc2cc(c3O[C@H]2O[C@@H](CO)[C@H](O)[C@@H](O)[C@@H]2O[C@@H]2C[C@@](C)(N)[C@@H](O)[C@@H](C)O2)Oc2ccc(cc2Cl)[C@H]1O`: in the assay with Staphylococcus aureus [1], it took 8 µg/mL (≈ 5.52 µM) to inhibit growth (MIC).

With `O=C([O-])c1c(Cl)c(Cl)c(Cl)c(Cl)c1-c1c2cc(I)c(=O)c(I)c-2oc2c(I)c([O-])c(I)cc12.[Na+].[Na+]` [ROSE BENGAL SODIUM], the MIC was determined as 13 µg/mL against Staphylococcus aureus [11]; 35 µg/mL against Staphylococcus aureus [12]; 59 µg/mL against Staphylococcus aureus [4]; 15 µg/mL in the assay on Staphylococcus aureus [13]; 51 µg/mL with Staphylococcus aureus [5]; 22 µg/mL against Staphylococcus aureus [14]. The MIC with Staphylococcus aureus [15] was 11 µg/mL; against Staphylococcus aureus [6], 21 µg/mL. For the same molecule, the pIC50 in assay [3] is 5.70.

The molecule `CN(C)[C@@H]1C(O)=C(C(N)=O)C(=O)[C@@]2(O)C(O)=C3C(=O)c4c(O)cccc4[C@@](C)(O)[C@H]3C[C@@H]12` [TETRACYCLINE] had an MIC against Staphylococcus aureus [1] of 63 µg/mL (≈ 142 µM).

In the assay with Staphylococcus aureus [1], `CC1(C)S[C@@H]2[C@H](NC(=O)[C@H](N)c3ccccc3)C(=O)N2[C@H]1C(=O)O` [AMPICILLIN] displayed an MIC of 1000 µg/mL (≈ 2860 µM).

Regarding `CCn1cc(C(=O)O)c(=O)c2cc(F)c(N3CCNCC3)cc21` [NORFLOXACIN], it took 250 µg/mL (≈ 783 µM) to inhibit growth against Staphylococcus aureus [1] (MIC).

Turning to `NC[C@H]1O[C@H](O[C@H]2[C@H](O)[C@@H](O[C@H]3O[C@H](CO)[C@@H](O)[C@H](N)[C@H]3O)[C@H](N)C[C@@H]2N)[C@H](O)[C@@H](O)[C@@H]1O` [KANAMYCIN], 1000 µg/mL (≈ 2060 µM) was the least that counted as inhibitory in the assay with Staphylococcus aureus [1] (MIC).

For orientation: MIC means the lowest concentration found to suppress growth. High values mean a need for much substance, low ones inhibition by little substance. The term pIC50 denotes −log10 of the IC50, conventionally taken in molar units.
